Bioassay records from PubChem.
Only some compounds are listed: those with a hit (about 12% of all), similar ones and a draw of the others.
CHOP inh – blocks CHOP induction under ER stress | inhibition, % at 10 µM | CHO-K1 CHOP-promoter luciferase, tunicamycin-induced, 15-18 h | AID 2732 | 220,000 tested, 3.8% active;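 active = compounds that reduced the stress-induced luciferase reporter signal by more than about 70% of percent inhibition, limit read from the data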
Autophagy mod – autophagy modulation, high-content screen. calls only at 10 µM (by protocol). AID 463193. 190,000 tested, 0.98% active. MEF GFP-LC3 puncta imaging; test concentration mostly 10 µM;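 active = percentage of spot-positive cells more than 3 SD above its plate mean, without a fluorescence outlier flag or 80% toxicity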
Lmaj promast – inhibitors of Leishmania major promastigote growth; inhibition, % at 10 µM; 200,000 tested, 9% active; Leishmania major promastigotes, resazurin fluorescence viability; in the data active = inhibition above about 50%;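 note: promastigotes grown with compound for 44 hours at 28 °C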
b-catenin transl – alters nuclear translocation of beta-catenin in HeLa cells; immunofluorescence imaging; 190,000 tested, 0.3% active; nuclear translocation activity, % at 5 µM;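 active = nuclear translocation activity above 50% at 5 µM, with a well cell count of 50 or more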;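 note: per-cell ratio of nuclear to cytoplasmic median beta-catenin stain intensity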
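System: Human HeLa cells, endogenous beta-catenin | Compound dosing: 5 µM primary, 0.02–20 µM confirmation | Timing: 24 h compound exposure at 37°C, 5% CO2 | Measured by: Fluorescence imaging of beta-catenin antibody stain plus DAPI | Read-out basis: % activation of per-cell nuclear versus cytoplasmic median beta-catenin signal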
Dynein cargo inh – dynein cargo transport inhibition. 3617.4 mouse cells, GR-EGFP nuclear translocation imaging; test concentration mostly 20 µM; stimulated with dexamethasone, 1 µM; stronger effect = lower value. z-score, hits read low. 220,000 tested, 0.47% active;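 active = plate z-score of nuclear minus cytoplasmic receptor signal below a set negative limit, without overly bright fluorescence or cell loss, cut at about -3.5 in these data, passing the limit was not always enough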;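 note: z-score of nuclear minus cytoplasmic ring GR-EGFP intensity difference per well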
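Schedule: 48 h induction, then 1 h compound, then 30 min agonist, 37 °C. Buffer or medium: tetracycline-free induction medium containing charcoal-stripped FBS. Reagent: 1.0 µM final dexamethasone stimulus. Evaluation: nuclear versus cytoplasmic GR-EGFP signal, averaged per well. Signal: high-content fluorescence imaging after fixation.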
MT stabilizer – microtubule stabilization, imaging screen; HeLa tubulin immunostaining HCS, 24 h; share of cells brighter than vehicle mean+2SD; % tubulin-high responders, % at 10 µM; 200,000 tested, 0.83% active; AID 2205;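 active = plate Z-score above 3 for both tubulin-high and condensed-nucleus cell shares, with cell loss under 80%, at 10 µM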;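 note: anti alpha tubulin signal scored within the nucleus-defined area of each cell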
Each line names hits and unclear results; the compound was inactive in the other large screens.

CCN(CC)C(=O)CSc1nc2c(sc(=S)n2-c2ccccc2)c(=O)n1Cc1ccco1	none (no result: b-catenin transl)
CCOC(=O)C(C)Oc1cccc2c(=O)n(CC(=O)NCc3ccc4c(c3)OCO4)ccc12 (stereo unspecified)	b-catenin transl 73, MT stabilizer 16 (no result: CHOP inh)
CCN1CCN(Cc2nc3c(c(=O)n(C)c(=O)n3C)n2Cc2ccccc2Cl)CC1	none (no result: b-catenin transl)
COCC(C)NCc1cccc([N+](=O)[O-])c1 (stereo unspecified)	none
COn1c(SC2CCCCC2)nc2ccccc2c1=O	CHOP inh 83.2
Cc1cc(=S)cc(C)n1CCCn1ccnc1	none
O=C(Nc1ccccc1N1CCOCC1)C1CCN(S(=O)(=O)c2cccc(C(F)(F)F)c2)CC1	Lmaj promast 66
c1ccc2c(N3CCCCC3)nc(N3CCCCC3)nc2c1	Lmaj promast 68
COc1cc2oc3ccccc3c2cc1N(CC(=O)N(C)C)S(=O)(=O)c1ccccc1	none
CC(=O)Oc1c(C)cc(Cl)cc1C(=O)Nc1ccc([N+](=O)[O-])cc1Cl	CHOP inh 92
COc1ccc(-c2noc(-c3ccccc3C(=O)Nc3cccnc3)n2)cc1	none
CCOC(=O)c1c(NC(C)=O)sc2c(OC)c(Br)ccc12	none
N#C/C(=C\C=C\c1ccccc1)C(=O)Nc1ccccc1	CHOP inh 73
CN(Cc1cn(C)nc1-c1ccc(Oc2ccccc2)cc1)CC1COCCO1 (stereo unspecified)	Lmaj promast 85
CS(=O)(=O)N1CCC(C(=O)Nc2cc(C(F)(F)F)ccc2Cl)CC1	none
O=C(COC(=O)CNC(=O)c1ccccc1)Nc1ccc(F)c([N+](=O)[O-])c1	none
CCOc1ccc(NC(=O)N(C2CCCCC2)C(C)c2ccncc2)cc1 (stereo unspecified)	none
CCCCNC(=O)C1c2ccccc2Oc2ccccc21	none
Clc1ccc(OCCN2CCOCC2)cc1Cl	Lmaj promast 86.5 (no result: b-catenin transl)
CCOc1ccc(C(=O)NNC2CC(=O)N(Cc3ccc(Cl)cc3)C2=O)cc1OC (stereo unspecified)	none
CCOc1cccc2cc(-c3csc(NC(=O)CCC(=O)NCCN4CCCCC4C)n3)c(=O)oc12 (stereo unspecified)	none
Cc1cccc(-n2c(C)cc(/C=N/NC(=O)c3cccc([N+](=O)[O-])c3C)c2C)c1	Lmaj promast 64
Cc1ccc(Cn2c(NCCc3ccccc3)nc3c2c(=O)n(C)c(=O)n3C)cc1	CHOP inh 79 (no result: b-catenin transl)
CCC(C)NCCCOc1ccc(Cl)cc1C(C)(C)C (stereo unspecified)	Lmaj promast 100
Cn1c(N2CCOCC2)c(/C=N/OC(=O)c2ccc(F)cc2)c2ccccc21	Lmaj promast 99.5
COC(Cn1c2c(c3cc(C)ccc31)CCCC2NCc1ccccc1)OC (stereo unspecified)	none (no result: Autophagy mod, Lmaj promast, MT stabilizer)
CCOC(=O)c1ccc(NS(=O)(=O)N2CCCCCC2)cc1	Lmaj promast 94.6 (no result: b-catenin transl)
N=c1c2c3c(sc2ncn1Cc1ccco1)CCCCC3	none
Cc1cccc(NC(NC(=O)c2ccccc2[N+](=O)[O-])C(Cl)(Cl)Cl)c1 (stereo unspecified)	none
CCCCCC(=O)NC(=S)NC1C2CC3CC(C2)CC1C3 (stereo unspecified)	none (no result: Autophagy mod, Lmaj promast, MT stabilizer)
O=[N+]([O-])c1cc(-c2nc(-c3ccncc3)no2)ccc1Cl	none
Cc1ccccc1N(CC(=O)NC1CCCC1)C(=O)c1oc(C(C)(C)C)cc1C	none
Cc1ccc(-c2nc(SCC(=O)N(C)C3CCS(=O)(=O)C3)[nH]c2-c2ccc(C)cc2)cc1 (stereo unspecified)	Lmaj promast 94
COc1ccc2c(C)cc(SCC(=O)Nc3ccc(Cl)cn3)nc2c1	Lmaj promast 59
CC1CCN(Cc2ccc(NC(=O)C3CCN(c4nnc(-n5cccc5)s4)CC3)cc2)CC1	Autophagy mod active, Lmaj promast 92
CCC(=O)Nc1ccc(C(=O)CSc2nnc(-c3ccc(NS(C)(=O)=O)cc3)n2C)cc1OC	none
Cc1ccc(-c2nc(N)n(C(=O)Cc3ccccc3)n2)cc1	CHOP inh 86
COc1ccc(-n2c(C)cc(C3=NNC(=NC4CC4)SC3)c2C)cc1	none
CCN(CC(=O)Nc1cccc(OC)c1)C(=O)C1CCN(C(=O)Nc2ccccc2)CC1	none
CC(C)(C)c1ccc(S(=O)(=O)Nc2cccc(C3OCCCO3)c2)cc1	Lmaj promast 86.1
COc1ccc(C(=O)OCC(=O)N(C)C2CCS(=O)(=O)C2)cc1S(=O)(=O)N1CCCc2ccccc21 (stereo unspecified)	none
C=C(C)c1cccc(C(C)(C)NC(=O)Nc2ccc(C)cn2)c1	none
Cc1c(Cl)cccc1NC(=O)COC(=O)c1c2c(nc3ccccc13)CCN(Cc1ccccc1)C2	Autophagy mod active, Lmaj promast 99.2
S=C(NCc1ccccc1)N1CCN(Cc2ccc3c(c2)OCO3)CC1	Lmaj promast 92
Cc1sc2nc(CSc3nc4ccccc4c(=O)n3CCCN3CCOCC3)[nH]c(=O)c2c1C	none
Cc1ccc2nc(NCc3ccccc3)c(C=NCc3ccccc3)c(=O)n2c1	none
O=C(N/N=C\c1ccc(F)cc1)c1ccc(Cn2cc(Br)c([N+](=O)[O-])n2)o1	none
CCc1nnc(NC(=O)CSc2nnc(CNc3ccc(F)cc3)n2C2CCCCC2)s1	none
CN(C)CCNC(=O)c1ccc(Sc2ccc(Br)cc2)c([N+](=O)[O-])c1	Lmaj promast 100.4 (no result: MT stabilizer)
C=CCc1ccc(OCC(O)CN2CCC(Cc3ccccc3)CC2)c(OC)c1 (stereo unspecified)	Lmaj promast 100
CCN(CC)C(=S)SCC(=O)Nc1ccc(F)cc1	none
Cc1cc(C)nc(SCc2ccc(C(=O)N/N=C/C3CCCCC3)cc2)n1	Autophagy mod active
Nc1cc(-c2cccc(Br)c2)nn1Cc1ccccc1	Autophagy mod active
O=C(NCc1ccco1)C1CC(c2ccccc2C(F)(F)F)=NO1 (stereo unspecified)	none (no result: Autophagy mod, Lmaj promast, MT stabilizer)
COCCN=c1scc(-c2ccco2)n1/N=C/c1ccc(O)c(O)c1O	none
CCOC(=O)C(=CN=C(N)Nc1nc2ccccc2o1)C(=O)OCC	Lmaj promast 56.0
Cc1ccc(-n2ncc3c(N4CCN(c5ccccc5)CC4)ncnc32)c(C)c1	CHOP inh 84
CC1=C(C(=O)Nc2ccccc2)C(c2ccc(C)o2)n2c(s/c(=C\c3ccco3)c2=O)=N1 (stereo unspecified)	Lmaj promast 84
O=C(c1cccc(Cl)c1)N1CCC(c2nc3ccccc3[nH]2)CC1	none
CCCc1ccc(C(=O)Cn2nc(C(=O)O)c3ccccc3c2=O)cc1	CHOP inh 86
CC(=O)OCc1c(C)cc(C)c(/C=C(/C#N)C(N)=O)c1C	none
O=C(COC(=O)/C=C/c1ccccc1)NCc1ccccc1Cl	none
N#Cc1cccc(C(c2nnnn2CCc2ccccc2)N2CCN(C3CCCCC3)CC2)c1 (stereo unspecified)	Lmaj promast 81
Cc1ccc(N=N/C(=C\O)C(=O)c2ccc(Cl)cc2)cc1	CHOP inh 95, Lmaj promast 91
CCOC(=O)C1(CCCc2ccccc2)CCN(C(=O)Cc2nonc2C)CC1	none
C#CC(C)(CC)NC(=O)Cn1nnc(-c2cccc(C(F)(F)F)c2)n1 (stereo unspecified)	none
